Hits are enriched below; roughly 2.2% of the tested compounds scored in any of these assays.
FID counter = displaces DNA intercalator in HCV helicase counter-screen; DNA fluorescent intercalator displacement, fluorescence; inhibition, % at 7.9 µM; actives 0.17% (n = 290,000); AID 1845; in the data active means inhibition above about 37%;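 further: 0% = vehicle and 100% = reference compound; higher means more ethidium bromide displaced from hairpin DNA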
NS3 helicase inh = inhibitors of Hepatitis C virus NS3 helicase; NS3 helicase DNA unwinding, Cy5 molecular beacon fluorescence; inhibition, % at 10.9 µM; actives 0.56% (n = 290,000);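 active means inhibition above the mean of all tested compounds plus 3 SD, set per campaign, cut at about 35% in these data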;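 further: 0% = DMSO wells and 100% = thioflavine S control wells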
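Control set: DMSO versus 110 µM thioflavine S; Material: NS3 helicase fragment of HCV; Measured by: Cy5 fluorescence at 0 and 60 min, beacon hairpin quenching; Read-out basis: percent inhibition from t60/t0 fluorescence ratio; Times: reaction time 60 min, 25 °C; Repeats: single replicate; Compound dosing: single dose, 10.9 µM nominal final, DMSO 0.8% final.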
GPR7 antagonist = human neuropeptides B/W receptor 1 antagonism; P48145; GPR7-expressing cells, fluorescence antagonist assay; inhibition, % at 4.4 µM; actives 1.1% (n = 290,000); in the data active means inhibition above about 16%, passing the limit was not always enough;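 further: cells stimulated with the agonist NPW; 0% = agonist with vehicle and 100% = vehicle without agonist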
HCV core dimer = blocks dimerization of HCV core protein; actives 0.33% (n = 300,000); AID 1899; TR-FRET GST/Flag-core106 dimerization, 1536-well; inhibition, % at 5 µM;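 active means inhibition above the mean of all tested compounds plus 3 SD, set per screening campaign, cut at about 45% in these data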
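Material: Tagged HCV core106 pair (GST and Flag) | Amount: GST-core106 13.5 nM, Flag-core106 17 nM | Medium: KF-containing HEPES buffer, pH 7.45, DTT, CHAPS, BSA | Reagent: Eu donor and XL665 acceptor anti-tag antibodies | Schedule: 4 h at 22.5 °C | Technique: Time-resolved FRET, ex 340 nm, em 617 and 671 nm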
DAGLB inhibitor = diacylglycerol lipase beta (human) inhibition. AID 504411. Q8NCG7. HEK293T DAGLB membrane lysate, EnzChek fluorogenic substrate. inhibition, % at 5.17 µM. actives 0.059% (n = 340,000); in the data active means inhibition above about 34%;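 further: 0% = enzyme with vehicle and 100% = wells lacking enzyme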
GRK2 aptamer HTS = inhibitors of human GRK2 displacing RNA aptamer; bead flow cytometry, FAM-aptamer displacement from GRK2; actives 0.59% (n = 330,000); P25098; inhibition of aptamer binding, % at 10 µM; AID 488847;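 active means inhibition of aptamer binding above 40%, roughly 3 SD of noise, on plates passing a quality check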;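 further: median bead fluorescence of bound FAM aptamer so fluorescent compounds give negative values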
Target sequence (P25098 whole entry, looked up): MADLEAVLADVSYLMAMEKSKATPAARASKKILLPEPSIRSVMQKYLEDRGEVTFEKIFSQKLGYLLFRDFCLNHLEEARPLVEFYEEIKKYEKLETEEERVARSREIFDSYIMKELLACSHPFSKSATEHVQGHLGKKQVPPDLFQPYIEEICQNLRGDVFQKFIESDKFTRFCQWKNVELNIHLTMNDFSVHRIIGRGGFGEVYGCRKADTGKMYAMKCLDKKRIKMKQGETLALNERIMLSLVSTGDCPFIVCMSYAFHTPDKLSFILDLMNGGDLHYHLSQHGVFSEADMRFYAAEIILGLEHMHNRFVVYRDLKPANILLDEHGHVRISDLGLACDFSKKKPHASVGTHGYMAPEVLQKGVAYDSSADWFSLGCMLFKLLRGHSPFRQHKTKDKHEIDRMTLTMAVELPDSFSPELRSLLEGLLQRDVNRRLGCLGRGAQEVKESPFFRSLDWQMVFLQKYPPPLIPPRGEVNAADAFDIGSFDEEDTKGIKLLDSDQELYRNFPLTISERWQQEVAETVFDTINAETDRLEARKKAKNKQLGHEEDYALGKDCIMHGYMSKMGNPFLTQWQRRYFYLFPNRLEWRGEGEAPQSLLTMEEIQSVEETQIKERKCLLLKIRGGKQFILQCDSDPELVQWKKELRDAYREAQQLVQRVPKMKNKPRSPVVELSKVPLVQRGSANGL
GRK2 CP1 = confirmation of human GRK2 inhibitors displacing RNA aptamer. bead-bound GRK2, FAM-aptamer displacement, flow cytometry. aptamer displacement, % at 10 µM. shares compounds with GRK2 aptamer HTS. actives 4% (n = 2,000);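 active means aptamer displacement above 40%, near three times the noise of non-fluorescent compounds, on plates passing quality checks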;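 further: negative values mostly reflect intrinsic compound fluorescence rather than true enhancement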
Aptamer quench = fluorescent aptamer quenching in GRK2 counter-screen dose response; shares compounds with GRK2 aptamer HTS; Fluorescent RNA aptamer beads, flow cytometry; active compounds read high; fluorescence change (kMESF span), kMESF (no concentration beside the values); 110 tested, under 10 active;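 active means compounds whose bead fluorescence drops by more than 37 kMESF across the dose range, marking them as dye quenchers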
FAM quench CP1 = quenches fluorescent RNA aptamer, GRK2 hit artifact. Carboxyfluorescein RNA aptamer on beads, flow cytometry quenching; active compounds read low. fluorescence response (% of DMSO), % at 10 µM. AID 504580. shares compounds with GRK2 aptamer HTS. 2,000 tested, under 10 active;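 active means compounds that quench the bead-bound fluorescent RNA probe, cutting fluorescence to under half of the solvent control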;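 further: counterscreen run without GRK2 so only probe quenching by compound is measured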
GRK2 confirm 2 = confirmation of human GRK2 inhibitors binding RNA aptamer site; shares compounds with GRK2 aptamer HTS; AID 504782; 360 tested, under 10 active; bead-bound GRK2, FAM-aptamer displacement, flow cytometry; inhibition of aptamer binding, % at 10 µM;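 active means inhibition of aptamer binding above 40%, about triple the noise seen with nonglowing compounds, on plates passing quality control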;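 further: negative values mostly come from compounds that fluoresce themselves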
FAM quench SP = counter-screen for GRK2 binding hits: quenchers of fluorescent RNA aptamer. shares compounds with GRK2 aptamer HTS. carboxyfluorescein RNA aptamer beads, flow cytometry quenching; active compounds read low. fluorescence response vs DMSO, % at 10 µM. 360 tested, under 10 active;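 active means response vs DMSO under 50%, meaning signal dropped by over half, treated as fluorescence quencher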;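 further: labelled aptamer on streptavidin beads without GRK2 as a quench counter-screen; 100% = bead fluorescence of DMSO wells and lower means quenching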
An asterisk follows results filed as active; nt = not tested or not shown.

SMILES	FID counter	NS3 helicase inh	GPR7 antagonist	HCV core dimer	DAGLB inhibitor	GRK2 aptamer HTS	GRK2 CP1	FAM quench CP1	others
COC(=O)C[C@H]1C[C@H]2c3cc(NC(=O)Cc4ccncc4)ccc3O[C@H]2[C@@H](CO)O1	nt	nt	nt	nt	2	nt	nt	nt
CCOC(=O)CC1C(=O)NCCN1C(=S)NC(=O)c1ccc(C)c(Br)c1 (centres undefined)	nt	nt	nt	nt	-2	nt	nt	nt
O=C(O)c1cc(O)c2c(c1)[C@H]([C@H]1c3cc(C(=O)O)cc(O)c3C(=O)c3c(O[C@@H]4O[C@H](CO)[C@@H](O)[C@H](O)[C@H]4O)cccc31)c1cccc(OC3O[C@H](CO)[C@@H](O)[C@H](O)[C@H]3O)c1C2=O (some centres undefined)	nt	nt	nt	38	5	99*	30	95
CC1=C(C(=O)Nc2ccc(CC(=O)NCc3ccc(OC(C)C)cc3)cc2)SCCO1	-49	3	12	30	0	1	nt	nt
O=S(=O)(c1ccccc1)N1CCCc2ccccc21	-11	1	-12	-2	nt	2	nt	nt
O=c1nc(Nc2ccc(Br)cc2)sc2ccc([N+](=O)[O-])cc12	2	9	2	28	21	42*	-22	98
COc1ccc(CC(=O)NCC2CCCN(Cc3ccccc3Cl)C2)cc1 (centres undefined)	3	-7	-10	nt	-2	0	nt	nt
CCOC(=O)Cc1cc(=O)n2[nH]c(C)c(-c3ccc(OC)cc3)c2n1	-27	30	11	-8	1	71*	-3	99
COc1ccc(CCNC(=O)C/C(C)=N/NC(=O)c2ccc([N+](=O)[O-])cc2Cl)cc1OC	-9	-12	-12	10	3	0	nt	nt
CN(c1cccc2cccnc12)S(=O)(=O)c1ccccc1	-4	0	-9	-5	0	1	nt	nt
CCN(Cc1ccccc1)C(=O)CN1C(=O)NC2(CC(C)CC(C)(C)C2)C1=O (centres undefined)	-42	-6	-6	5	0	3	nt	nt
Cc1cc(N2CCN(C)CC2)nc2ccc(NC(=O)CCC(=O)NCCCOC(C)C)cc12	1	4	-14	8	-1	93*	0	100
CC(=O)Nc1nc(-c2ccccc2)cc(-c2ccco2)c1C#N	nt	nt	nt	nt	1	80*	-4	99
C/C(=N\NC(=O)c1ccc(OC2OCCOC2Oc2ccc(C(=O)N/N=C(\C)c3ccncc3)cc2)cc1)c1ccncc1 (centres undefined)	-6	-8	-10	7	-1	50*	37	99
Cn1c(O)c(/C=N/NC(=O)c2cc3ccccc3cc2O)c2ccccc21	-14	-5	-3	-3	5	2	nt	nt
COc1cccc(-c2nnc(NC(=O)c3ccc(Cl)s3)o2)c1	-11	16	10	18	1	52*	-2	97
CC(Nc1nc(-c2ccc(F)cc2)cs1)c1nc2cc(Cl)c(N3CCCCC3)cc2n1CCOCCO (centres undefined)	nt	nt	nt	-12	1	0	-1	103
C=CCOc1ccc(C(c2c(C(=O)O)[nH]c3ccccc23)c2c(C(=O)O)[nH]c3ccccc23)cc1	-7	30	19	19	19	79*	1	117
O=C(Nc1ccccc1)c1ccc(CN2CCc3ccccc3C2)cc1	4	-15	0	3	-1	100*	nt	nt	GRK2 confirm 2=-14;FAM quench SP=98
CC(=O)Nc1ccc(N(C)C)cc1[N+](=O)[O-]	5	7	-3	-12	0	41*	79*	100	Aptamer quench=-1.5
Cc1cccc(N2CC(C(=O)Nc3cccc(S(=O)(=O)N4CCCCC4)c3)CC2=O)c1C (centres undefined)	nt	nt	nt	nt	-4	2	-3	98
Cc1ccc(N(CN2CCCC2=O)C(=O)c2ccccc2)cc1	-5	-15	-3	-2	-2	67*	1	99
O=c1cc(OCc2ccccc2)cc[nH]1	nt	nt	nt	nt	-1	43*	nt	nt	GRK2 confirm 2=-30;FAM quench SP=99
CCN(CC)CCN(C(=O)CCS(=O)(=O)c1ccccc1)c1nc2cc3c(cc2s1)OCO3	13	-54	-12	-8	3	0	nt	nt

Screening results as filed in PubChem.
